In brackets after ≈: the same amount, converted by molar mass.
What was measured:
Mycobacterium kansasii [1] = experiment: Antimycobacterial activity against Mycobacterium kansasii 6509/96 clinical isolate after 14 days by micromethod; format: functional; settings: 6509/96, 336 h
Procedure, shortened: (§1)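 Inocula: M. tuberculosis My 331/88 at 10^-3 dilution, M. avium My 330/88 at 10^-5, M. kansasii My 235/80 and clinical isolate 6509/96 at 10^-4. Compounds added in DMSO at 1000 down to 0.5 (twofold series). Read at 14 and 21 days, plus 7 days for M. kansasii. MIC taken as lowest concentration inhibiting growth.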

Mycobacterium avium [2] = experiment: Antimycobacterial activity against isoniazid resistance Mycobacterium avium 330/88 after 21 days by micromethod; format: functional; settings: 330/88, 504 h; procedure, shortened: as §1
Mycobacterium kansasii [3] = experiment: Antimycobacterial activity against isoniazid resistance Mycobacterium kansasii 225/80 after 21 days by micromethod; format: functional; settings: 225/80, 504 h
[4] = biological target: T1, Isocitrate lyase (Mycobacterium tuberculosis) (UniProt P9WKK7); experiment: Inhibition of Mycobacterium tuberculosis H37Rv isocitrate lyase expressed in Escherichia coli HB101 at 10 umol/L
T1 sequence (whole entry): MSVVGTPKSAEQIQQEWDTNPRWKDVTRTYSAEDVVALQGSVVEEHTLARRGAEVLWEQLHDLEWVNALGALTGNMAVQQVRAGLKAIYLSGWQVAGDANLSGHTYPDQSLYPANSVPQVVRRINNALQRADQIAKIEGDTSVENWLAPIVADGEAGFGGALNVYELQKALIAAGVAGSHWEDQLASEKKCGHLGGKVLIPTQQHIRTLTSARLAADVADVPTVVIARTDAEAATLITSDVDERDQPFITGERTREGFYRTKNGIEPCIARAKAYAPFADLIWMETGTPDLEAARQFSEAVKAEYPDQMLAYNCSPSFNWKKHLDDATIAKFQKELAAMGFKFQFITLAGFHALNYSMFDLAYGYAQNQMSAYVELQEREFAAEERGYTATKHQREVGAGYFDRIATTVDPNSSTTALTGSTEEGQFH
Procedure, shortened: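 Isocitrate lyase assayed per Dixon–Kornberg in 96-well format. Buffer: 50 mmol/L KH2PO4, 4 mmol/L MgCl2, 4 mmol/L phenylhydrazine, 12 mmol/L cysteine, pH 7.0. Glyoxylate phenylhydrazone read at 324 nm. Compounds added in DMSO, with DMSO-alone inhibition subtracted.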

[5] = system: Mycobacterium tuberculosis; experiment: Antimycobacterial activity against Mycobacterium tuberculosis 331/88 after 14 days by micromethod; format: functional; settings: 331/88, 336 h; procedure, shortened: as §1
[6] = Selectivity index, ratio of IC50 for human HepG2 cells to MIC for Mycobacterium tuberculosis 331/88 after 14 days; format: functional
Procedure, shortened: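 Cytotoxicity in Hep G2 cells (passage 12), 10,000 cells/well, in MEM with 10% FBS, 1% glutamine and 1% nonessential amino acids. Cells preincubated 24 h, 37 °C, 5% CO2. Compounds in DMSO at eight concentrations in quadruplicate, 24 h. MTS-type reagent added for 1.5 h, A490 read, IC50 taken at 50% viability. SI = this IC50 over the 14-day M. tuberculosis MIC.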

Mycobacterium avium [7] = experiment: Antimycobacterial activity against isoniazid resistance Mycobacterium avium 330/88 after 14 days by micromethod; format: functional; settings: 330/88, 336 h; procedure, shortened: as §1
Mycobacterium kansasii [8] = experiment: Antimycobacterial activity against isoniazid resistance Mycobacterium kansasii 225/80 after 14 days by micromethod; format: functional; settings: 225/80, 336 h
HepG2 = experiment: Cytotoxicity against human HepG2 cells after 24 hrs by CellTiter-96 cell viability assay; format: functional, cell-based; settings: HepG2, 24 h
Procedure, shortened: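 Hep G2 human hepatic cells (passage 12), 10,000 per well, grown 24 h at 37 °C, 5% CO2 in MEM with 1% glutamine, 10% FBS and 1% nonessential amino acids. Compounds in DMSO at eight increasing concentrations, quadruplicate, 24 h at 37 °C. Kit reagent added, 1.5 h at 37 °C, absorbance 490 nm. IC50 is the concentration reducing viability to 50% of control.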

Mycobacterium kansasii [9] = experiment: Antimycobacterial activity against Mycobacterium kansasii 6509/96 clinical isolate after 21 days by micromethod; format: functional; settings: 6509/96, 504 h; procedure, shortened: as §1
[10] = system: Mycobacterium tuberculosis; experiment: Antimycobacterial activity against Mycobacterium tuberculosis 331/88 after 21 days by micromethod; format: functional; settings: 331/88, 504 h; procedure, shortened: as §1
Mycobacterium kansasii [11] = experiment: Antimycobacterial activity against Mycobacterium kansasii 6509/96 clinical isolate after 7 days by micromethod; format: functional; settings: 6509/96, 168 h; procedure, shortened: as §1
Mycobacterium kansasii [12] = experiment: Antimycobacterial activity against isoniazid resistance Mycobacterium kansasii 225/80 after 7 days by micromethod; format: functional; settings: 225/80, 168 h

| SMILES | MIC (Mycobacterium kansasii [1]) | MIC (Mycobacterium avium [2]) | MIC (Mycobacterium kansasii [3]) | inhibition [4] | MIC [5] | Selectivity Index [6] | MIC (Mycobacterium avium [7]) | MIC (Mycobacterium kansasii [8]) | IC50 (HepG2) | MIC (Mycobacterium kansasii [9]) | MIC [10] | MIC (Mycobacterium kansasii [11]) | MIC (Mycobacterium kansasii [12]) |
| --- | --- | --- | --- | --- | --- | --- | --- | --- | --- | --- | --- | --- | --- |
| COc1cc(Cl)ccc1C(=O)Nc1cc(Cl)c(Cl)cc1O | 250 µM (≈ 86.6 µg/mL) | > 1000 µM | 500 µM (≈ 173 µg/mL) | 0% | 500 µM (≈ 173 µg/mL) | 0.02 | > 1000 µM | 500 µM (≈ 173 µg/mL) | 11.5 µM | 250 µM (≈ 86.6 µg/mL) | 500 µM (≈ 173 µg/mL) | 250 µM (≈ 86.6 µg/mL) | 500 µM (≈ 173 µg/mL) |
| COc1ccc(Cl)cc1C(=S)Nc1ccc(Br)cc1O | 32 µM (≈ 11.9 µg/mL) | 125 µM (≈ 46.6 µg/mL) | 62.5 µM (≈ 23.3 µg/mL) | 7% | 32 µM (≈ 11.9 µg/mL) | 0.24 | 62.5 µM (≈ 23.3 µg/mL) | 32 µM (≈ 11.9 µg/mL) | 7.6 µM | 32 µM (≈ 11.9 µg/mL) | 32 µM (≈ 11.9 µg/mL) | 16 µM (≈ 5.96 µg/mL) | 16 µM (≈ 5.96 µg/mL) |
| COc1ccc(Cl)cc1C(=O)Nc1ccc(Cl)cc1O | 16 µM (≈ 4.99 µg/mL) | 250 µM (≈ 78 µg/mL) | 62.5 µM (≈ 19.5 µg/mL) | 10% | 4 µM (≈ 1.25 µg/mL) | 12.83 | 62.5 µM (≈ 19.5 µg/mL) | 32 µM (≈ 9.99 µg/mL) | 51.3 µM | 16 µM (≈ 4.99 µg/mL) | 4 µM (≈ 1.25 µg/mL) | 8 µM (≈ 2.5 µg/mL) | 16 µM (≈ 4.99 µg/mL) |
| COc1cc(Cl)ccc1C(=S)Nc1ccc(Cl)cc1O | 32 µM (≈ 10.5 µg/mL) | 32 µM (≈ 10.5 µg/mL) | 62.5 µM (≈ 20.5 µg/mL) | 10% | 16 µM (≈ 5.25 µg/mL) | 0.32 | 32 µM (≈ 10.5 µg/mL) | 32 µM (≈ 10.5 µg/mL) | 5.11 µM | 32 µM (≈ 10.5 µg/mL) | 32 µM (≈ 10.5 µg/mL) | 16 µM (≈ 5.25 µg/mL) | 16 µM (≈ 5.25 µg/mL) |
| COc1ccc(Cl)cc1C(=S)Nc1ccc(Cl)cc1O | 32 µM (≈ 10.5 µg/mL) | 62.5 µM (≈ 20.5 µg/mL) | 62.5 µM (≈ 20.5 µg/mL) | 0% | 16 µM (≈ 5.25 µg/mL) | 0.28 | 32 µM (≈ 10.5 µg/mL) | 32 µM (≈ 10.5 µg/mL) | 4.45 µM | 32 µM (≈ 10.5 µg/mL) | 32 µM (≈ 10.5 µg/mL) | 32 µM (≈ 10.5 µg/mL) | 16 µM (≈ 5.25 µg/mL) |
| COc1ccc(Cl)cc1C(=S)Nc1cc(Cl)c(Cl)cc1O | 32 µM (≈ 11.6 µg/mL) | 62.5 µM (≈ 22.7 µg/mL) | 62.5 µM (≈ 22.7 µg/mL) | 9% | 16 µM (≈ 5.8 µg/mL) | 0.23 | 62.5 µM (≈ 22.7 µg/mL) | 62.5 µM (≈ 22.7 µg/mL) | 3.72 µM | 62.5 µM (≈ 22.7 µg/mL) | 32 µM (≈ 11.6 µg/mL) | 16 µM (≈ 5.8 µg/mL) | 32 µM (≈ 11.6 µg/mL) |
| COc1ccc(Cl)cc1C(=O)Nc1cc(Br)ccc1O | 8 µM (≈ 2.85 µg/mL) | 62.5 µM (≈ 22.3 µg/mL) | 8 µM (≈ 2.85 µg/mL) | 0% | 8 µM (≈ 2.85 µg/mL) | 0.51 | 62.5 µM (≈ 22.3 µg/mL) | 8 µM (≈ 2.85 µg/mL) | 4.09 µM | 8 µM (≈ 2.85 µg/mL) | 8 µM (≈ 2.85 µg/mL) | 4 µM (≈ 1.43 µg/mL) | 4 µM (≈ 1.43 µg/mL) |
| COc1cc(Cl)ccc1C(=O)Nc1cc(C(F)(F)F)ccc1O | 250 µM (≈ 86.4 µg/mL) | 250 µM (≈ 86.4 µg/mL) | 250 µM (≈ 86.4 µg/mL) | 0% | 250 µM (≈ 86.4 µg/mL) | 0.1 | 250 µM (≈ 86.4 µg/mL) | 250 µM (≈ 86.4 µg/mL) | 25.4 µM | 250 µM (≈ 86.4 µg/mL) | 250 µM (≈ 86.4 µg/mL) | 250 µM (≈ 86.4 µg/mL) | 250 µM (≈ 86.4 µg/mL) |
| COc1cc(Cl)ccc1C(=O)Nc1cc(Br)ccc1O | 62.5 µM (≈ 22.3 µg/mL) | 62.5 µM (≈ 22.3 µg/mL) | 62.5 µM (≈ 22.3 µg/mL) | 0% | 125 µM (≈ 44.6 µg/mL) | 0.05 | 62.5 µM (≈ 22.3 µg/mL) | 62.5 µM (≈ 22.3 µg/mL) | 5.63 µM | 62.5 µM (≈ 22.3 µg/mL) | 125 µM (≈ 44.6 µg/mL) | 62.5 µM (≈ 22.3 µg/mL) | 62.5 µM (≈ 22.3 µg/mL) |
| COc1cc(Cl)ccc1C(=O)Nc1cc(Cl)ccc1O | 62.5 µM (≈ 19.5 µg/mL) | 125 µM (≈ 39 µg/mL) | 125 µM (≈ 39 µg/mL) | 0% | 125 µM (≈ 39 µg/mL) | 0.7 | 125 µM (≈ 39 µg/mL) | 125 µM (≈ 39 µg/mL) | 87 µM | 62.5 µM (≈ 19.5 µg/mL) | 125 µM (≈ 39 µg/mL) | 16 µM (≈ 4.99 µg/mL) | 125 µM (≈ 39 µg/mL) |
| COc1cc(Cl)ccc1C(=S)Nc1ccc(Br)cc1O | 32 µM (≈ 11.9 µg/mL) | 32 µM (≈ 11.9 µg/mL) | 62.5 µM (≈ 23.3 µg/mL) | 10% | 16 µM (≈ 5.96 µg/mL) | 0.24 | 32 µM (≈ 11.9 µg/mL) | 32 µM (≈ 11.9 µg/mL) | 3.88 µM | 32 µM (≈ 11.9 µg/mL) | 32 µM (≈ 11.9 µg/mL) | 16 µM (≈ 5.96 µg/mL) | 16 µM (≈ 5.96 µg/mL) |
